Data taken from PubChem BioAssay.
Calls of active or inactive are those of the source.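 Rule for the calls, unless noted: active = compounds giving at least 50% inhibition in the cell-based MKP-3 phosphatase rescue imaging test; inactive = the rest.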

Assays:
[1] = inhibitors of TNFa-induced NFkB p65 translocation, primary screen, imaging, HUVEC, MLSMR starter and 10KST1 sets (AID 438;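 active = inhibition above 20% together with a positive visual image hit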;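 note: compound added about 3h40 before a 20 min TNFalpha stimulation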;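 for inhibition: signal is the nuclear over cytoplasmic p65 intensity ratio per well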); conditions: HUVEC TNFa-induced p65 nuclear translocation; cell count: measured here: nuclei count (cytotoxicity indicator), at 2.08 µM; inhibition: at 2 µM, stronger effect = higher value, 0% TNFa-plus-vehicle, 100% no-TNFa wells
[2] = inhibitors of E-selectin induction by TNFa, primary screen, imaging, HUVEC, immunofluorescence, MLSMR starter and 10KST1 sets (AID 487;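 active = visually confirmed hit in the image check and inhibition above 20%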;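 for inhibition: signal is fraction of cell area covered by stained E-selectin grains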;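 for nuclei count: 100% = median nuclei count of all wells on the same plate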); conditions: HUVEC TNFalpha-induced E-selectin immunofluorescence imaging, at 2 µM; inhibition: stronger effect = higher value; nuclei count: measured here: cell number, toxicity
[3] = DUSP6 inhibitors restoring Erk phosphorylation by chemical complementation, primary imaging in DUSP6-transfected HeLa (AID 609); conditions: HeLa MKP-3 transfected, phospho-Erk imaging KS statistic, at 10 µM, cells stimulated with TPA for 15 min;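 for inhibition: phospho-Erk level distribution per well compared with pooled transfected vehicle control wells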
[4] = biological target: Dual specificity protein phosphatase 6 (Homo sapiens) (UniProt Q16828); assay: as above; conditions: HeLa MKP-3 transfected, phospho-Erk imaging KS statistic; at 10 µM; stronger effect = higher value; cells stimulated with TPA for 15 min
[5] = biological target: Voltage-gated potassium channel subunit beta-2 (Rattus norvegicus) (UniProt P62483); assay: KvBeta enzyme negative modulators, primary screen, biochemical, NADPH fluorescence (AID 622;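 active = fluorescence slope higher than the sample average by over 3 SD, cut at about -0.22 in these data, passing the limit was not always enough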;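 note: slope of raw intensity against log time taken from 70 to 1610 s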); conditions: recombinant KvBeta, 4-cyanobenzaldehyde reduction, at 10 µM, stronger effect = higher value
[6] = biological target: Voltage-gated potassium channel subunit beta-2 (Rattus norvegicus) (UniProt P62483); assay: KvBeta positive modulators, primary screen, biochemical, NADPH fluorescence (AID 623;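 active = NADPH fluorescence slope more negative than the mean of all samples by about 3 SD, 99.7% confidence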;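 note: fluorescence intensity change per second fitted from 20 to 320 s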); conditions: Recombinant KvBeta, NADPH fluorescence decrease slope, 10 min; at 10 µM; stronger effect = lower value
[7] = biological target: Muscarinic acetylcholine receptor M4 (Homo sapiens) (UniProt P08173); assay: compounds altering M4/GIRK thallium flux, either direction, primary screen, M4 allosteric agonist project, cell-based, HEK293 M4/GIRK, BTC-AM (AID 625;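 active = fluorescence slope after compound addition differing from the mean of all tested samples at 99.7% confidence, mostly higher but some lower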;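 note: thallium influx through GIRK channels coupled to M4 in HEK293 cells with BTC-AM dye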); conditions: at 10 µM, actives lie on both sides
Procedure, shortened: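 Material – HEK293 cells with M4 receptor and GIRK channels · Buffer or medium – pH 7.3 thallium assay buffer · Doses – one dose, 10 µM final · Timing – cells overnight at 37 °C, BTC-AM loading 1 h, reads 2 min total · Measured by – kinetic fluorescence with BTC-AM dye · Controls – carbachol and DMSO controls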

[8] = inhibitors of larval lipid processing in zebrafish, primary screen, whole organism, PED6 fluorescence, gall bladder and intestine (AID 686;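 active = a full or partial loss of lipid-probe fluorescence in the fish gall bladder, intestine or both, judged by eye; inactive = no fluorescence loss, or compound toxic to the fish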;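 note: larvae 5 to 7 days old with five fish per well; signal comes from phospholipase A2 cleavage of quenched PED6 carried via bile; overnight exposure to compound and PED6 before scoring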); conditions: Zebrafish larvae PED6 lipid processing, fluorescence scoring; screened at 20 µM (by protocol)
Procedure, shortened: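 system = live zebrafish larvae aged 5-7 days, whole organism | probe or stimulus = ingested quenched lipid PED6 at 100 nM | doses = 20 µM single dose | timing = overnight exposure | detection = fluorescence microscopy with visual scoring of gall bladder and intestine | read-out = visual per-well fluorescence inhibition score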

[9] = inhibitors of Chlamydomonas gravitaxis, primary screen, whole organism, Chlamydomonas reinhardtii, WT vs cilia-less mutant, absorbance, 96-well (AID 463189;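 active = inhibition at or above 50% relative to wild type and mutant plate controls; inactive = inhibition below 50%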;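 note: 0% = wild type cc124 cells in DMSO and 100% = ciliumless bld1 mutant cells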); conditions: OD600 absorbance, 2 days, at 10 µM, stronger effect = higher value
[10] = measured here: cell density z-score
[11] = measured here: nuclear c-Myc green intensity z-score
[12] = measured here: nuclear pErk red intensity z-score, stronger effect = higher value

Chain of Voltage-gated potassium channel subunit beta-2 (Rattus norvegicus) (P62483 whole entry, looked up): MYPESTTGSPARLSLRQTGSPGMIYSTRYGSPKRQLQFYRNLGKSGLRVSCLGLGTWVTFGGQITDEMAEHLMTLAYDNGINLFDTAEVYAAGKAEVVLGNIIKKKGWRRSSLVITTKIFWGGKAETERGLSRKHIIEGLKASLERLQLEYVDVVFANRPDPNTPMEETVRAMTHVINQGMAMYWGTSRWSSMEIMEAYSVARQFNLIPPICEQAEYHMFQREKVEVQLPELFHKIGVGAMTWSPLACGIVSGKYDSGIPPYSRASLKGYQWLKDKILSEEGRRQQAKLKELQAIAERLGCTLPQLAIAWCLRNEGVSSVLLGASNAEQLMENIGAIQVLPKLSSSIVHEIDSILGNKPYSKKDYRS
Chain of Dual specificity protein phosphatase 6 (Homo sapiens) (Q16828 whole entry, looked up): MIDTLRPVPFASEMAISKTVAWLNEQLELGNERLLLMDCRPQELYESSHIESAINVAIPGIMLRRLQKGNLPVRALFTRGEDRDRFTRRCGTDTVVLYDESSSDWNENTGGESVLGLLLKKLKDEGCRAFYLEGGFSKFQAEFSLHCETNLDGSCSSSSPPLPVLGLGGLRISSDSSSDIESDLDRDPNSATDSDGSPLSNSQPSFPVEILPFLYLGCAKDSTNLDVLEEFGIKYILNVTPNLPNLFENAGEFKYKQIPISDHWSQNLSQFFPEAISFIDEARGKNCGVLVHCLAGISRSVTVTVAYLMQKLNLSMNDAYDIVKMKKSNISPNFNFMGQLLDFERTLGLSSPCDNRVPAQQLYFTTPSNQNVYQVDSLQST
Chain of Muscarinic acetylcholine receptor M4 (Homo sapiens) (P08173 whole entry, looked up): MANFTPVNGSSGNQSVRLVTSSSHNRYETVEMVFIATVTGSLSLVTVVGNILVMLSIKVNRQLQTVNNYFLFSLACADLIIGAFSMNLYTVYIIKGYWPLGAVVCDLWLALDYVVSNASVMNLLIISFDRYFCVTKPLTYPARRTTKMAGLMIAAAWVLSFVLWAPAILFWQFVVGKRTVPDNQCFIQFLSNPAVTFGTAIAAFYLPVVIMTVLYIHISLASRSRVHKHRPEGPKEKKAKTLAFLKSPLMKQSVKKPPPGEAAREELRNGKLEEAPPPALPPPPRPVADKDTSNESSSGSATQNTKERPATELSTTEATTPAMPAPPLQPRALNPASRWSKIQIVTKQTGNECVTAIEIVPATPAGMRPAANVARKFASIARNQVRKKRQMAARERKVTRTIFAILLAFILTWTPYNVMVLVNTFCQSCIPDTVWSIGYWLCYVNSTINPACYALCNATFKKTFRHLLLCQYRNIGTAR

Structure (SMILES): Cc1cc(/C=N/n2cnnc2)c(C)n1-c1ccc2c(c1)OCO2
- cell count [1]: 374
- inhibition [1]: 0.6% (inactive)
- inhibition [2]: -13.7% (inactive)
- nuclei count [2]: 97.4%
- z-score [3, 10]: -1.04
- z-score [3, 11]: 0.298
- z-score [3, 12]: 0.807
- inhibition [4]: 14% (inactive)
- fluorescence slope [5]: -0.569 (inactive)
- NADPH fluorescence slope [6]: -6.1e-05 (inactive)
- fluorescence slope [7]: 0.00571 (inactive)
- outcome [8]: inactive
- inhibition [9]: -15.4% (inactive)

Structure (SMILES): Cn1c(=O)[nH]c2cc(Cl)cnc21
- cell count [1]: 378
- inhibition [1]: -14% (inactive)
- inhibition [2]: -133% (inactive)
- nuclei count [2]: 108%
- z-score [3, 10]: 0.823
- z-score [3, 11]: -0.334
- z-score [3, 12]: -1.3
- inhibition [4]: 3.42% (inactive)
- fluorescence slope [5]: -0.492 (inactive)
- NADPH fluorescence slope [6]: -3.9e-05 (inactive)
- fluorescence slope [7]: 0.00408 (inactive)
- outcome [8]: inactive
- inhibition [9]: 9.47% (inactive)

Structure (SMILES): O=S(=O)(N[C@@H]1C[C@H]2CC[C@@H]1C2)c1cccs1
- cell count [1]: 433
- inhibition [1]: -8.9% (inactive)
- inhibition [2]: -51.9% (inactive)
- nuclei count [2]: 155%
- z-score [3, 10]: 1.4
- z-score [3, 11]: -0.527
- z-score [3, 12]: -0.281
- inhibition [4]: 9.37% (inactive)
- fluorescence slope [5]: -0.458 (inactive)
- NADPH fluorescence slope [6]: -3.1e-05 (inactive)
- fluorescence slope [7]: 0.00569 (inactive)
- outcome [8]: inactive
- inhibition [9]: -1.87% (inactive)

Structure (SMILES): CCc1cc(=O)oc2cc(C)c(CN3CCCCC3)c(O)c12
- cell count [1]: 612
- inhibition [1]: -9.1% (inactive)
- inhibition [2]: 31% (inactive)
- nuclei count [2]: 182%
- z-score [3, 10]: -0.916
- z-score [3, 11]: -0.125
- z-score [3, 12]: 1.01
- inhibition [4]: -8.95% (inactive)
- fluorescence slope [5]: -0.464 (inactive)
- NADPH fluorescence slope [6]: -6.3e-05 (inactive)
- fluorescence slope [7]: 0.00459 (inactive)
- outcome [8]: inactive
- inhibition [9]: 4.62% (inactive)

Structure (SMILES): CCOC(=O)N1CCN(C2OC(=O)c3ccccc32)CC1 (stereo unspecified)
- cell count [1]: 380
- inhibition [1]: 0.8% (inactive)
- inhibition [2]: -125% (inactive)
- nuclei count [2]: 146%
- z-score [3, 10]: -0.546
- z-score [3, 11]: -0.533
- z-score [3, 12]: -0.506
- inhibition [4]: 24.4% (inactive)
- fluorescence slope [5]: -0.459 (inactive)
- NADPH fluorescence slope [6]: -0.000295 (inactive)
- fluorescence slope [7]: 0.00469 (inactive)
- outcome [8]: inactive; toxic
- inhibition [9]: 14% (inactive)

Structure (SMILES): NC(=O)/C(=N\O)c1ccccc1
- cell count [1]: 575
- inhibition [1]: 5.9% (inactive)
- inhibition [2]: -43.3% (inactive)
- nuclei count [2]: 113%
- z-score [3, 10]: -0.256
- z-score [3, 11]: -0.324
- z-score [3, 12]: 0.104
- inhibition [4]: -4.7% (inactive)
- fluorescence slope [5]: -0.461 (inactive)
- NADPH fluorescence slope [6]: -5.1e-05 (inactive)
- fluorescence slope [7]: 0.00531 (inactive)
- outcome [8]: inactive
- inhibition [9]: -12.8% (inactive)

Structure (SMILES): Cc1ccccc1N1C(=O)C2ON(c3ccccc3)C(c3cccnc3)C2C1=O (stereo unspecified)
- cell count [1]: 541
- inhibition [1]: -7% (inactive)
- inhibition [2]: 20.1% (inactive)
- nuclei count [2]: 88.7%
- z-score [3, 10]: 1.39
- z-score [3, 11]: 0.945
- z-score [3, 12]: -1.38
- inhibition [4]: 7.7% (inactive)
- fluorescence slope [5]: -0.502 (inactive)
- NADPH fluorescence slope [6]: -4.4e-05 (inactive)
- fluorescence slope [7]: 0.00555 (inactive)
- outcome [8]: inactive
- inhibition [9]: -7.8% (inactive)

Structure (SMILES): CCOc1cccc(N2C(=O)CC(N(CCc3ccc(OC)c(OC)c3)C(=O)CC)C2=O)c1 (stereo unspecified)
- cell count [1]: 586
- inhibition [1]: -0.6% (inactive)
- inhibition [2]: 2.4% (inactive)
- nuclei count [2]: 120%
- z-score [3, 10]: -0.772
- z-score [3, 11]: 0.365
- z-score [3, 12]: -1.41
- inhibition [4]: -7.67% (inactive)
- fluorescence slope [5]: -0.453 (inactive)
- NADPH fluorescence slope [6]: -1.2e-05 (inactive)
- fluorescence slope [7]: 0.00547 (inactive)
- outcome [8]: inactive
- inhibition [9]: -0.122% (inactive)

Structure (SMILES): CCOC(=O)CSc1nnc(C)c(=O)[nH]1
- cell count [1]: 670
- inhibition [1]: -5.5% (inactive)
- inhibition [2]: -201% (inactive)
- nuclei count [2]: 163%
- z-score [3, 10]: -0.66
- z-score [3, 11]: 0.692
- z-score [3, 12]: 1.49
- inhibition [4]: -16.8% (inactive)
- fluorescence slope [5]: -0.476 (inactive)
- NADPH fluorescence slope [6]: -4.6e-05 (inactive)
- fluorescence slope [7]: 0.0066 (inactive)
- outcome [8]: inactive
- inhibition [9]: -3.91% (inactive)

Structure (SMILES): Cc1ccc(CNC(=O)c2cc3c(=O)n4ccccc4nc3n(CC3CCCO3)c2=N)cc1 (stereo unspecified)
- cell count [1]: 542
- inhibition [1]: -11.9% (inactive)
- inhibition [2]: -40.3% (inactive)
- nuclei count [2]: 93.4%
- z-score [3, 10]: -0.636
- z-score [3, 11]: 0.681
- z-score [3, 12]: -1.25
- inhibition [4]: 2.71% (inactive)
- fluorescence slope [5]: -0.331 (inactive)
- NADPH fluorescence slope [6]: -2.1e-05 (inactive)
- fluorescence slope [7]: -0.000734 (active)
- outcome [8]: inactive
- inhibition [9]: 32.5% (inactive)

Structure (SMILES): CN(Cc1ccccc1)c1ncnc2ccc(Br)cc12
- cell count [1]: 591
- inhibition [1]: -9.8% (inactive)
- inhibition [2]: -5.2% (inactive)
- nuclei count [2]: 116%
- z-score [3, 10]: -0.293
- z-score [3, 11]: -0.951
- z-score [3, 12]: 0.281
- inhibition [4]: 2.92% (inactive)
- fluorescence slope [5]: -0.517 (inactive)
- NADPH fluorescence slope [6]: -8e-05 (inactive)
- fluorescence slope [7]: 0.00669 (inactive)
- outcome [8]: inactive
- inhibition [9]: 18.9% (inactive)

Structure (SMILES): CN1CCc2c(n(CC(O)CN3C(=O)c4ccccc4S3(=O)=O)c3ccccc23)C1=O (stereo unspecified)
- cell count [1]: 678
- inhibition [1]: -11.7% (inactive)
- inhibition [2]: -109% (inactive)
- nuclei count [2]: 158%
- z-score [3, 10]: 1.84
- z-score [3, 11]: -0.542
- z-score [3, 12]: -1.28
- inhibition [4]: 6.04% (inactive)
- fluorescence slope [5]: -0.488 (inactive)
- NADPH fluorescence slope [6]: -3.3e-05 (inactive)
- fluorescence slope [7]: 0.00494 (inactive)
- outcome [8]: inactive
- inhibition [9]: 6.44% (inactive)
